# Source: ChEMBL document CHEMBL1141182, “Selective benzopyranone and pyrimido[2,1-a]isoquinolin-4-one inhibitors of DNA-dependent protein kinase: synthesis, structure-activity studies, and radiosensitization of a human tumor cell line in vitro” (J Med Chem, 2005)
# Target: T1, Serine-protein kinase ATM (Homo sapiens, UniProt Q13315)
# Experiment: Inhibition of ATM kinase using rabbit polyclonal antisera; No inhibition observed at 100 uM
# Set-up: species or system Oryctolagus cuniculus
# Conditions: target entry is the homologue from another species
row,Structure (SMILES),IC50 [µM]
1,CC1CN(c2cc(=O)c3ccc4ccccc4c3o2)CCO1 (stereo not given),> 100
2,O=c1cc(N2CCOCC2)oc2c1ccc1ccccc12,> 100
3,O=c1cc(N2CCOCC2)nc2c3ccccc3ccn12,> 100

# Target: Phosphatidylinositol 4,5-bisphosphate 3-kinase catalytic subunit alpha isoform (Homo sapiens, UniProt P42336)
# Sequence (P42336 whole entry, canonical isoform): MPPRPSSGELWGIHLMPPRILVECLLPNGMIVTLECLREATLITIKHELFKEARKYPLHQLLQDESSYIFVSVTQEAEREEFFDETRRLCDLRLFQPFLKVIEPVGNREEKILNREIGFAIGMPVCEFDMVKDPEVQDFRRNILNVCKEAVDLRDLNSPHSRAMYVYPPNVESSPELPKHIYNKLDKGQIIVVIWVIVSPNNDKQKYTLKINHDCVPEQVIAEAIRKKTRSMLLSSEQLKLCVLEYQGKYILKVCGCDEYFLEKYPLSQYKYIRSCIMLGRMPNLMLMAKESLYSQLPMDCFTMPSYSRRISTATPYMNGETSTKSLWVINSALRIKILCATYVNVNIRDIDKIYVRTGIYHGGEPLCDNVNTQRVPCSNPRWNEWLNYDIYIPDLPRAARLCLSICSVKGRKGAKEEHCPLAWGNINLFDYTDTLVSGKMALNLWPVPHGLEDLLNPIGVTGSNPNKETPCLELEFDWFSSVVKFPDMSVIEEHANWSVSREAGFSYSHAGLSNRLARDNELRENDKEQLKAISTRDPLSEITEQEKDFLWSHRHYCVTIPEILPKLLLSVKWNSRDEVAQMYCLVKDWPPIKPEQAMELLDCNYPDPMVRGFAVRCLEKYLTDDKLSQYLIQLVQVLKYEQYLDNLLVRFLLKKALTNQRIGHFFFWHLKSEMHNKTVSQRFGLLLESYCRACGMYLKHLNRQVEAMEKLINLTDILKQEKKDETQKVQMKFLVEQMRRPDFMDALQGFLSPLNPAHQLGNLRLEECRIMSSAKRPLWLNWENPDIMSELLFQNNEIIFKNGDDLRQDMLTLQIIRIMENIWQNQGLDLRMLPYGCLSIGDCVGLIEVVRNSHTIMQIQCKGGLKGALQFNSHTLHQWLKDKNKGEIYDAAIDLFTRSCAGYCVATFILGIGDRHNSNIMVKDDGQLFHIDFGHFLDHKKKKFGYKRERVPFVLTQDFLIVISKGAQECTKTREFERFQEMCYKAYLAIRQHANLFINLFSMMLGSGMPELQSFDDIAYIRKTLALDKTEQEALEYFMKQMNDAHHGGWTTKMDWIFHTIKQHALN
# Experiment: Inhibition of Phosphatidylinositol 3-kinase
# Conditions: not given
# Procedure, shortened: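 PI 3-kinase assay run following a prior method, with baculovirus-derived recombinant human p110α and p85α.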
row,Structure (SMILES),IC50 [µM]
1,O=c1cc(N2CCCCC2)oc2c(-c3ccccc3)cccc12,> 100
2,CC1CN(c2cc(=O)c3ccc4ccccc4c3o2)CCO1 (stereo not given),2.4
3,O=c1cc(N2CCSCC2)oc2c(-c3ccccc3)cccc12,> 100
4,O=c1cc(N2CCOCC2)nc2c3ccccc3ccn12,> 100

# Target: DNA-dependent protein kinase catalytic subunit (Homo sapiens, UniProt P78527)
# Sequence (P78527 whole entry): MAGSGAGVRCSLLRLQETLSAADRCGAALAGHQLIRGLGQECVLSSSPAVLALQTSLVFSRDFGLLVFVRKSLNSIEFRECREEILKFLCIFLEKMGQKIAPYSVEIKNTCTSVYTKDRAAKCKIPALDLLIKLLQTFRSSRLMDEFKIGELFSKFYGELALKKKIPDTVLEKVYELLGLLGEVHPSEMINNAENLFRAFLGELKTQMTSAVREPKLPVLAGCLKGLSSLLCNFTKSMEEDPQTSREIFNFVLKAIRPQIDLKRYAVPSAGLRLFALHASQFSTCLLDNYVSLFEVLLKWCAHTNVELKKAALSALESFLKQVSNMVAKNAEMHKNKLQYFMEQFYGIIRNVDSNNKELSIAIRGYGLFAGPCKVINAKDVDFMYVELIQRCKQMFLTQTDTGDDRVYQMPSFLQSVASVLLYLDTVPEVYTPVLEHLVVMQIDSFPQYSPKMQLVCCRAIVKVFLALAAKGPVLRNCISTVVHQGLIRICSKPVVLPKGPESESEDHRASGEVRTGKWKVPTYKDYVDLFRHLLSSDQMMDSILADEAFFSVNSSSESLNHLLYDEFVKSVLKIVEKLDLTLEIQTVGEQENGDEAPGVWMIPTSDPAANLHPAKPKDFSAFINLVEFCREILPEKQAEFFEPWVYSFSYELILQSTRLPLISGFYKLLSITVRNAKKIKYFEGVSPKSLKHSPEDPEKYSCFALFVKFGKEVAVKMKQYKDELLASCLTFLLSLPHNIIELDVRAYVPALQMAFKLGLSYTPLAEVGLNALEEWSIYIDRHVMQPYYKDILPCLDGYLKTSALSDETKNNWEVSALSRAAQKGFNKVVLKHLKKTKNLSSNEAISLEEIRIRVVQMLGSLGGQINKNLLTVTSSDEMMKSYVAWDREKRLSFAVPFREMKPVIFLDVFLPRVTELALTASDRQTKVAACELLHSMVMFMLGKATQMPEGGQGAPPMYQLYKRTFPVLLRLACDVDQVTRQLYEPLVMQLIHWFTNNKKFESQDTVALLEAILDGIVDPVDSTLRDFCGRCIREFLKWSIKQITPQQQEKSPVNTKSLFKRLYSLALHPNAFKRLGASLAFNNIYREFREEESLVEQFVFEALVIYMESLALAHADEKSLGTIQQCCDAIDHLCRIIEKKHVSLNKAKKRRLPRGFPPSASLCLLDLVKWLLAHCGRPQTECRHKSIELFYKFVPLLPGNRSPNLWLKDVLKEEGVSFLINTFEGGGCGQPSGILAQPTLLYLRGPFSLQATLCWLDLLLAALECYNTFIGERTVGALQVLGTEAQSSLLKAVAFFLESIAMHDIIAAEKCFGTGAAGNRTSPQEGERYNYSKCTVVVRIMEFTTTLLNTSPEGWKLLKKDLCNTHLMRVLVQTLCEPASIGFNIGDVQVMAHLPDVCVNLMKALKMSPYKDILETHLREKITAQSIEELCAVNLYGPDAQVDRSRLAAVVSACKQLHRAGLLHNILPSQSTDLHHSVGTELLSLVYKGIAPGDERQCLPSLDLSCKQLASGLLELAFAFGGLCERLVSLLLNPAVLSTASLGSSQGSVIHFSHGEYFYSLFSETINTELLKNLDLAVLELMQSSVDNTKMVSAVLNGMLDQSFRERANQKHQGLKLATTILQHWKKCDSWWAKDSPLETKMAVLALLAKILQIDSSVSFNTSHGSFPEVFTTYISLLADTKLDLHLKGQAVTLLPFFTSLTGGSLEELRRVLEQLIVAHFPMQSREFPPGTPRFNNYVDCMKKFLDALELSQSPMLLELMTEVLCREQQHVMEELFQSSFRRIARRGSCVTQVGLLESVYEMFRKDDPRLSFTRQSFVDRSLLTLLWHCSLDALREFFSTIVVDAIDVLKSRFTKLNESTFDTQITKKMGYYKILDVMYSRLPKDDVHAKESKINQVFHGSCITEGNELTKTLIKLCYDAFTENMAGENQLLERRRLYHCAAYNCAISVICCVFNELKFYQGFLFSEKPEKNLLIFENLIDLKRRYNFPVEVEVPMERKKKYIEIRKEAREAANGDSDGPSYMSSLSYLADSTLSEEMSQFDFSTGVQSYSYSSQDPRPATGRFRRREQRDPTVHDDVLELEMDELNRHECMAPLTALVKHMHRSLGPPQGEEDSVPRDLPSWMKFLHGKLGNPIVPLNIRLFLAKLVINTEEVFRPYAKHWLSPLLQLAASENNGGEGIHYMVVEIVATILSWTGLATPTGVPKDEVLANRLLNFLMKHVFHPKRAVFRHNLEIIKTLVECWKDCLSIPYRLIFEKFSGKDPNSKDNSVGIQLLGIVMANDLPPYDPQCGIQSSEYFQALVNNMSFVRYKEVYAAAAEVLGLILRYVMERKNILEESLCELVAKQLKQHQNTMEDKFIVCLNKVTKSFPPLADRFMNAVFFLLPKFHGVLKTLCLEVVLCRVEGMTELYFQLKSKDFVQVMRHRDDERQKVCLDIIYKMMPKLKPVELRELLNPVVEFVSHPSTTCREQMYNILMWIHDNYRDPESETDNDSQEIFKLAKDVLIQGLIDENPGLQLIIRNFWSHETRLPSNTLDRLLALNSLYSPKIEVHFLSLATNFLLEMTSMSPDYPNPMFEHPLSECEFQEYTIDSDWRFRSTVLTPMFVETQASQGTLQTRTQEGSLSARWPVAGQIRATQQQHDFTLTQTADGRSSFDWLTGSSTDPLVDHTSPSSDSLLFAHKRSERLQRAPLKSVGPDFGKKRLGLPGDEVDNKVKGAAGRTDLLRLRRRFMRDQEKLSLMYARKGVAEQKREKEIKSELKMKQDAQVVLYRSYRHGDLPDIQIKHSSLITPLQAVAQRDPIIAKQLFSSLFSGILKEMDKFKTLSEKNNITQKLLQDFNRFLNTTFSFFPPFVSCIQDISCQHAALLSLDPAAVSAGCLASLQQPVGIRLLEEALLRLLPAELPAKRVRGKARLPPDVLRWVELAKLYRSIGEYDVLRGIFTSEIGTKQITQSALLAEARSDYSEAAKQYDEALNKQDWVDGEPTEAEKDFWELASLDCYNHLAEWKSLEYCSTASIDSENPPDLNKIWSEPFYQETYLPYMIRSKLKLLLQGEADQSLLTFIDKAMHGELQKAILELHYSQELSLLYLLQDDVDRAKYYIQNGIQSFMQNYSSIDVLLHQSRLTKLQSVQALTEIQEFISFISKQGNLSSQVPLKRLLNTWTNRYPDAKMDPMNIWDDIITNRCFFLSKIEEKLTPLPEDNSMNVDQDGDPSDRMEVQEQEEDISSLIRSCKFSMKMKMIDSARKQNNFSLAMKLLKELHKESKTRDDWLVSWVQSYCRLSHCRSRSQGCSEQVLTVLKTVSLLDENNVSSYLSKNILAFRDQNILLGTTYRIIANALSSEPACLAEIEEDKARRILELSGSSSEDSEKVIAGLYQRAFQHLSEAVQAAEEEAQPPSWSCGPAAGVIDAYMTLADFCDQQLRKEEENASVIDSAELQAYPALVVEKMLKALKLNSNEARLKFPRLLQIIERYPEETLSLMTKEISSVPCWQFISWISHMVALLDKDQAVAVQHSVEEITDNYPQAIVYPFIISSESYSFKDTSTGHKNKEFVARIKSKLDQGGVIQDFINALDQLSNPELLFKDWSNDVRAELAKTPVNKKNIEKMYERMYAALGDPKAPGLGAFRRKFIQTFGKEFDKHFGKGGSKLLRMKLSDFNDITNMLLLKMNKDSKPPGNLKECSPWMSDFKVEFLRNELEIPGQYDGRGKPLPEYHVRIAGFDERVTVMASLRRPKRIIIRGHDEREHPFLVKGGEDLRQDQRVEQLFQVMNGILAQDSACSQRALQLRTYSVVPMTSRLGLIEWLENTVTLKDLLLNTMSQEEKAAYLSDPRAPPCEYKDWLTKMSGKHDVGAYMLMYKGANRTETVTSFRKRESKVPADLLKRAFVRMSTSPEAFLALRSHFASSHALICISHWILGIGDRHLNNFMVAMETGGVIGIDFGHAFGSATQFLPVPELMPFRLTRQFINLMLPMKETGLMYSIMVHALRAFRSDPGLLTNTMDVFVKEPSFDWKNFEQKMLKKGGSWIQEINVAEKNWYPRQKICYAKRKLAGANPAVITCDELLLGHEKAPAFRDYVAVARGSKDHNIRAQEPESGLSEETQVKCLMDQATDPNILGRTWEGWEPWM
# Experiment: Inhibition of DNA dependent protein kinase isolated from HeLa cells
# Type: cell-free
# Conditions: not given
row,Structure (SMILES),IC50 [µM]
1,O=c1cc(N2CCOc3ccccc32)oc2c1ccc1ccccc12,> 10
2,C#CCCN(C)c1cc(=O)n2ccc3ccccc3c2n1,> 10
3,O=c1cc(N2CCCOCC2)oc2c1ccc1ccccc12,2.01
4,CC(O)CNc1cc(=O)n2ccc3ccccc3c2n1 (stereo not given),> 10
5,O=c1cc(N2CCSCC2)c2cc3ccccc3cc2o1,5.15
6,CN1CCN(c2cc(=O)n3ccc4ccccc4c3n2)CC1,> 10
7,Cc1ccc2oc(=O)cc(N3CCOCC3)c2c1,5.35
8,CN1CCN(c2cc(=O)c3ccc4ccccc4c3o2)CC1,> 10
9,O=c1cc(N2CCOCC2)c2c(ccc3ccccc32)o1,1.9
10,O=c1cc(-c2ccc(Cl)cc2)oc2c1ccc1ccccc12,> 10
11,O=c1cc(N2CCSCC2)nc2c3ccccc3ccn12,1.69
12,O=c1cc(-c2ccccc2[N+](=O)[O-])oc2c1ccc1ccccc12,> 10
13,O=c1cc(-c2ccccc2F)oc2c1ccc1ccccc12,8.59
14,O=c1cc(-c2cccc(F)c2)oc2c1ccc1ccccc12,5.71
15,Nc1ccc(-c2cc(=O)c3ccc4ccccc4c3o2)cc1,7.7
16,COc1ccc2oc(=O)cc(N3CCOCC3)c2c1,1.75
17,O=c1cc(N2CCCCC2)oc2c(-c3ccccc3)cccc12,4.67
18,O=c1cc(-c2ccccc2)oc2c1ccc1ccccc12 [ALPHA-NAPHTHOFLAVONE],4.98
19,O=c1cc(NCC2CCCO2)nc2c3ccccc3ccn12 (stereo not given),> 10
20,Nc1ccccc1-c1cc(=O)c2ccc3ccccc3c2o1,> 10
21,O=c1cc(N2CCCCC2)oc2c1ccc1ccccc12,3.81
22,O=c1cc(N(CCO)CCO)nc2c3ccccc3ccn12,> 10
23,O=c1cc(N2CCOCC2)oc2c3c(ccc12)CCCC3,0.36
24,O=c1cc(-c2ccc([N+](=O)[O-])cc2)oc2c1ccc1ccccc12,> 10
25,O=c1cc(N2CC[C@@H](O)C2)nc2c3ccccc3ccn12,6.49
26,Cc1cccc2c(N3CCOCC3)cc(=O)oc12,8.05

row,Structure (SMILES),IC50 [µM]
1,O=c1cc(-c2cccnc2)oc2c1ccc1ccccc12,1.92
2,O=c1cc(N2C[C@H]3C[C@@H]2CO3)oc2c1ccc1ccccc12,3.19
3,O=c1cc(N2CCOCC2)oc2cc3ccccc3cc12,0.39
4,COc1ccc2c(=O)cc(N3CCOCC3)oc2c1,0.95
5,O=c1cc(-c2cccc([N+](=O)[O-])c2)oc2c1ccc1ccccc12,> 10
6,O=c1cc(N2CCCC2)oc2c1ccc1ccccc12,6.17
7,O=c1cc(NCCOc2ccccc2Br)oc2c1ccc1ccccc12,> 10
8,O=c1cc(NCC2CCCO2)oc2c1ccc1ccccc12 (stereo not given),> 10
9,Nc1cccc(-c2cc(=O)c3ccc4ccccc4c3o2)c1,> 10
10,O=c1cc(-c2ccncc2)oc2c1ccc1ccccc12,> 10
11,COc1cccc2c(N3CCOCC3)cc(=O)oc12,10.9
12,O=c1cc(N2CCSCC2)oc2c1ccc1ccccc12,1.38
13,C[C@@H]1CN(c2cc(=O)n3ccc4ccccc4c3n2)C[C@H](C)O1,3.25
14,O=c1cc(N2CCOCC2)c2cc3ccccc3cc2o1,3.24
15,CC1CCC(C)N(c2cc(=O)n3ccc4ccccc4c3n2)C1 (stereo not given),> 10
16,COc1cccc2oc(=O)cc(N3CCOCC3)c12,> 10
17,O=c1cc(N2CC[S+]([O-])CC2)oc2c(-c3ccccc3)cccc12,5.71
18,OCCOCC/N=c1\cc(O)c2ccc3ccccc3c2o1,> 10
19,Cc1cccc2c(=O)cc(N3CCOCC3)oc12,1.65
20,O=c1cc(N2CC=CC2)nc2c3ccccc3ccn12,2.81
21,O=c1cc(-c2cccc(Cl)c2)oc2c1ccc1ccccc12,> 10
22,COc1cccc2c(=O)cc(N3CCOCC3)oc12,1.2
23,CN(CCO)c1cc(=O)n2ccc3ccccc3c2n1,> 10
24,O=c1cc(N2CCCC2)nc2c3ccccc3ccn12,6.68
25,O=c1cc(N2CCNCC2)oc2c1ccc1ccccc12,> 10
26,CC1CN(c2cc(=O)c3ccc4ccccc4c3o2)CC(C)O1 (stereo not given),4.14

row,Structure (SMILES),IC50 [µM]
1,CC(C)(C)c1ccc(-c2cc(=O)c3ccc4ccccc4c3o2)cc1,> 10
2,O=c1cc(N2CCSCC2)oc2c(-c3ccccc3)cccc12,1.61
3,O=c1cc(-c2ccc(F)cc2)oc2c1ccc1ccccc12,> 10
4,O=c1cc(N2CCC[C@H](CO)C2)oc2c1ccc1ccccc12,> 10
5,O=c1cc(N2CCOCC2)nc2c3ccccc3ccn12,0.28
6,O=c1cc(NCC(O)CO)nc2c3ccccc3ccn12 (stereo not given),8.46
7,O=c1cc(N2CCOC(CO)C2)nc2c3ccccc3ccn12 (stereo not given),> 10
8,S=c1cc(N2CCOCC2)oc2c1ccc1ccccc12,0.26
9,O=c1cc(N2CCOCC2)c2ccccc2o1,4.82
10,COc1ccc2c(N3CCOCC3)cc(=O)oc2c1,11.3
11,CN(CC(O)c1ccccc1)c1cc(=O)n2ccc3ccccc3c2n1 (stereo not given),10.5
12,CC1(C)CN(c2cc(=O)c3ccc4ccccc4c3o2)CCO1,3.52
13,O=c1cc(N(CCO)Cc2ccccc2)nc2c3ccccc3ccn12,> 10
14,O=c1cc(-c2ccccc2)oc2ccccc12 [FLAVONE],> 10
15,O=c1cc(N2CCC(O)C2)oc2c1ccc1ccccc12 (stereo not given),9.27
16,O=c1cc(-c2ccccc2Cl)oc2c1ccc1ccccc12,> 10
17,O=c1cc(NCC(O)c2cccc(O)c2)nc2c3ccccc3ccn12 (stereo not given),> 10
18,O=c1cc(NCCO)nc2c3ccccc3ccn12,> 10
19,CC1(C)CN(c2cc(=O)n3ccc4ccccc4c3n2)CCO1,6.71
20,CCC1CN(c2cc(=O)n3ccc4ccccc4c3n2)CCO1 (stereo not given),> 10
21,O=c1cc(N2CCCCC2)c2ccccc2o1,8.81
22,O=c1cc(N2CCOCC2)oc2ccc(-c3ccccc3)cc12,2.24
23,O=c1cc(N2CCOCC2)nc2ccccn12,2
24,O=c1cc(N2CCOCC2)c2cc(Cl)ccc2o1,3.27

# Target: T2, Serine/threonine-protein kinase ATR (Homo sapiens, UniProt Q13535)
# Experiment: Inhibition of ATR kinase using rabbit polyclonal antisera; No inhibition observed at 100 uM
# Set-up: species or system Oryctolagus cuniculus
# Conditions: target entry is the homologue from another species
row,Structure (SMILES),IC50 [µM]
1,CC1CN(c2cc(=O)c3ccc4ccccc4c3o2)CCO1 (stereo not given),> 100
2,O=c1cc(N2CCOCC2)oc2c1ccc1ccccc12,> 100
3,O=c1cc(N2CCOCC2)nc2c3ccccc3ccn12,> 100

# Target: T1, Serine-protein kinase ATM
# Experiment: Inhibition of ATM kinase using rabbit polyclonal antisera
# Set-up: species or system Oryctolagus cuniculus
# Conditions: target entry is the homologue from another species
# Procedure, shortened: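 ATM kinase activity assayed following a previously published method, using rabbit polyclonal antisera raised against the COOH-terminal 400 amino acids of ATM.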
row,Structure (SMILES),IC50 [µM]
1,O=c1cc(N2CCOCC2)oc2c(-c3ccccc3)cccc12 [LY-294002],> 100

# Target: Serine/threonine-protein kinase mTOR (Homo sapiens, UniProt P42345)
# Experiment: Inhibition of mTOR protein isolated from HeLa cells
# Conditions: not given
# Procedure, shortened: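 mTOR immunoprecipitated from HeLa cell cytoplasmic extract. Activity measured following a prior method, with recombinant PHAS-1 as substrate.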
row,Structure (SMILES),IC50 [µM]
1,CC1CN(c2cc(=O)c3ccc4ccccc4c3o2)CCO1 (stereo not given),4.8
2,O=c1cc(N2CCOCC2)nc2c3ccccc3ccn12,5.3

# Target: T2, Serine/threonine-protein kinase ATR
# Experiment: Inhibition of ATR kinase using rabbit polyclonal antisera
# Set-up: species or system Oryctolagus cuniculus
# Conditions: target entry is the homologue from another species
# Procedure, shortened: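 ATR kinase activity measured following earlier published methods, using antisera raised against ATR amino acids 400–480.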
row,Structure (SMILES),IC50 [µM]
1,O=c1cc(N2CCOCC2)oc2c(-c3ccccc3)cccc12 [LY-294002],> 100
